# Measurements from PMC7114445 (Virus Research, 2015).
# Legend:
# Assay in all cases: Plaque inhibition test in fcwf-4 cells
# type I FIPV strain KU-2 = assay type: cell-based, feline infectious peritonitis virus; conditions: for Plaque reduction by serial dilutions of peptides: peptide 160, 80 and 40 μM, triplicate
# Procedure, shortened: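 Strain KU-2 plaque assay in fcwf-4 cells. Peptide from a 10 mM DMSO stock was diluted to 100 μM, or to 160, 80 and 40 μM, in medium with 2% FCS and 25 μg/mL DEAE-dextran, with 30 min RT pretreatment; 1% DMSO was the solvent control. Without washing, 10 μL of 8000 pfu/mL virus added, 30 min at 37 °C. Wash, carboxymethyl cellulose overlay, 2 days at 37 °C, crystal violet. % plaque inhibition against virus-alone wells.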
# type I FIPV strain Black = assay type: cell-based, feline infectious peritonitis virus; conditions: peptide 100 μM
# Procedure, shortened: (§1)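 Peptide (10 mM DMSO stock) diluted to 100 μM in medium with 2% FCS and 25 μg/mL DEAE-dextran, then applied to fcwf-4 cells for 30 min at RT. Same-fold DMSO (1%) served as solvent control. Without washing, 10 μL of 8000 pfu/mL virus added for 30 min at 37 °C. Cells washed, overlaid with 2% FCS/1.5% carboxymethyl cellulose for 2 days at 37 °C, formalin-fixed and crystal violet-stained. % plaque inhibition calculated against virus-alone wells.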
# type I FIPV strain UCD-1 = assay type: cell-based, feline infectious peritonitis virus; conditions: peptide 100 μM
# Procedure, shortened: as §1
# [1] = system: type II FIPV strain 79-1146; assay type: cell-based, feline infectious peritonitis virus; conditions: peptide 100 μM
# Procedure, shortened: as §1
# FHV strain C7301 = assay type: cell-based, feline herpesvirus; conditions: peptide 100 μM, fcwf-4 cells 30 min RT, triplicate
# Procedure, shortened: as §1
# FCV strain F4 = assay type: cell-based, feline calicivirus; conditions: peptide 100 μM, fcwf-4 cells 30 min RT, triplicate
# Procedure, shortened: as §1
# [2] = fcwf-4 cells 30 min RT, vs 1% DMSO, triplicate
sequence,measurement,setting,value
YTDVMVDVNGTAITRLFYCD [I-S1-10],Plaque reduction by serial dilutions of peptides,type I FIPV strain KU-2,dose-dependent
YHWMNVTLHVVLNDTEKKYD [I-S1-16],"Plaque inhibition, type I FIPV strain Black",type I FIPV strain Black; fcwf-4 cells,≥ 50%
same,Inhibition of infection by type I FIPV strain Black,type I FIPV strain Black; [2],significantly inhibited
same,"Plaque inhibition, type I FIPV strain UCD-1",type I FIPV strain UCD-1; fcwf-4 cells,≥ 50%
same,Inhibition of infection by type I FIPV strain UCD-1,type I FIPV strain UCD-1; [2],significantly inhibited
same,"Plaque inhibition, type II FIPV strain 79-1146",[1]; fcwf-4 cells,less than 50%
same,Inhibition of infection by type II FIPV strain 79-1146,[1]; [2],significantly inhibited
same,Inhibitory effect on infection by FHV strain C7301,FHV strain C7301,no inhibitory effects
same,Inhibitory effect on infection by FCV strain F4,FCV strain F4,no inhibitory effects
same,"Plaque inhibition, type I FIPV strain KU-2",type I FIPV strain KU-2; peptide 100 μM,≥ 50%
same,Plaque reduction by serial dilutions of peptides,type I FIPV strain KU-2,dose-dependent
VNFSISSVEEYGFWTIAYTN [I-S1-8],Plaque reduction by serial dilutions of peptides,type I FIPV strain KU-2,dose-dependent
LFYKYTSLQGLYTYSNLVEL [I-S1-22],Plaque reduction by serial dilutions of peptides,type I FIPV strain KU-2,dose-dependent
